Measured values from ChEMBL document CHEMBL1121714, “Nonsteroidal antiinflammatory agents. 2. Synthesis of 4',5-disubstituted 3-biphenylylacetic acids and their derivatives with antiinflammatory and analgesic activities” (J Med Chem, 1981).

Experiments:
[1] = Acute toxicity was determined 168 hr after a single ip injection to groups of four male ddY mice.; type: organism-based; conditions: mouse, in vivo
How it was run: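 LD50 calculated by the method of Weil.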

Mus musculus = test: Analgesic activity against AcOH writhing after po administration.
Rattus norvegicus [2] = test: Inhibitory activity on carrageenan-induced paw edema in rats 3h after po administration of 50 mg/kg; type: functional
How it was run: (§1)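 Oral dosing, screened first at 50 mg/kg and retested at 20 and 10 mg/kg if inhibition was 30% or more. Paw volume was remeasured at 3 h, and the increase was compared with controls to give percent inhibition.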

Rattus norvegicus [3] = test: Inhibitory activity on carrageenan-induced paw edema in rats 3h after po administration of 20 mg/kg; type: functional; how it was run: as §1
Rattus norvegicus [4] = test: Inhibitory activity on carrageenan-induced paw edema in rats 3h after po administration of 10 mg/kg; type: functional; how it was run: as §1
Rattus norvegicus [5] = test: Inhibitory activity on carrageenan-induced paw edema in rats 3h after administration of 20 mg/kg; type: functional; how it was run: as §1
Rattus norvegicus [6] = test: Inhibitory activity on carrageenan-induced paw edema in rats 3h after po administration of 5 mg/kg; type: functional; conditions: read-out: Inhibition
Rattus norvegicus [7] = test: Inhibitory activity on carrageenan-induced paw edema in rats 3h after po administration of 2 mg/kg; type: functional; conditions: read-out: Inhibition
Rattus norvegicus [8] = test: Inhibitory activity on carrageenan-induced paw edema in rats 3h after po administration of 0.5 mg/kg; type: functional; conditions: read-out: Inhibition

Row | Compound | LD50 at 168 h [1] [mg/kg] | ED50 (Mus musculus) [mg/kg] | inhibition in vivo at 50 mg/kg (Rattus norvegicus [2]) [%] | inhibition in vivo at 20 mg/kg (Rattus norvegicus [3]) [%] | inhibition in vivo at 10 mg/kg (Rattus norvegicus [4]) [%] | inhibition in vivo at 20 mg/kg (Rattus norvegicus [5]) [%] | inhibition in vivo at 5 mg/kg (Rattus norvegicus [6]) [%] | inhibition in vivo at 2 mg/kg (Rattus norvegicus [7]) [%] | inhibition in vivo at 0.5 mg/kg (Rattus norvegicus [8]) [%]
1 | COc1ccc(-c2cccc(CC(=O)O)c2)cc1 | > 800 | > 50 | 11 |  |  |  |  |  | 
2 | COc1ccc(-c2cc(CC(=O)O)cc(NC(C)=O)c2)cc1 | > 800 | > 50 | 15 |  |  |  |  |  | 
3 | O=C(O)Cc1cc(Cl)cc(-c2ccccc2)c1 | 283 | > 50 | 32 | 25 |  |  |  |  | 
4 | CC(C(=O)O)c1cc(F)cc(-c2ccccc2)c1 (centres undefined) | 566 | > 50 | 31 |  |  |  |  |  | 
5 | COc1ccc(-c2cc(Cl)cc(CC(=O)O)c2)cc1 | 570 | > 50 | 19 |  |  |  |  |  | 
6 | O=C(O)Cc1cccc(-c2ccccc2)c1 | 566 | > 50 | 47 | 0 |  |  |  |  | 
7 | CC(C(=O)O)c1cc(F)cc(-c2ccc(Cl)cc2)c1 (centres undefined) | 200 | > 50 | < 39 | < 26 |  |  |  |  | 
8 | COc1ccc(-c2cc(N)cc(CC(=O)O)c2)cc1 | 800 | > 50 | 0 |  |  |  |  |  | 
9 | Nc1cc(CC(=O)O)cc(-c2ccc(Cl)cc2)c1 | 400 | > 50 | 16 |  |  |  |  |  | 
10 | COc1ccc(-c2cccc(C(C)C(=O)O)c2)cc1 (centres undefined) | 566 | > 50 | 0 |  |  |  |  |  | 
11 | CC(C(=O)O)c1cccc(-c2ccccc2)c1 (centres undefined) | 566 | 26.8 | 17 |  |  |  |  |  | 
12 | Nc1cc(CC(=O)O)cc(-c2ccccc2)c1 | 566 | > 50 | 0 |  |  |  |  |  | 
13 | CC(=O)Nc1cc(CC(=O)O)cc(-c2ccc(Cl)cc2)c1 | 476 | > 50 | 0 |  |  |  |  |  | 
14 | COc1ccc(-c2cc(Cl)cc(C(C)C(=O)O)c2)cc1 (centres undefined) | 283 | > 50 | 8 |  |  |  |  |  | 
15 | O=C(O)Cc1cc(Cl)cc(-c2ccc(Cl)cc2)c1 | 283 | > 50 | 45 | 29 |  |  |  |  | 
16 | CC(C(=O)O)c1cc(Cl)cc(-c2ccc(Cl)cc2)c1 (centres undefined) | 200 | > 50 | < 41 | < 33 |  |  |  |  | 
17 | CC(=O)Nc1cc(CC(=O)O)cc(-c2ccccc2)c1 | > 800 | > 50 | 5 |  |  |  |  |  | 
18 | CC(C(=O)O)c1cc(Cl)cc(-c2ccccc2)c1 (centres undefined) | 168 | > 50 | 4 |  |  |  |  |  | 
19 | CC(C(=O)O)c1cccc(-c2ccc(Cl)cc2)c1 (centres undefined) | 283 | 45 | 35 | 31 |  |  |  |  | 
20 | O=C(O)Cc1cccc(-c2ccc(Cl)cc2)c1 | 238 | > 50 | 44 | < 25 |  |  |  |  | 
21 | O=C(O)Cc1cc(F)cc(-c2ccc(Cl)cc2)c1 | 283 | > 50 | 38 | 16 |  |  |  |  | 
22 | O=C(O)Cc1cc(F)cc(-c2ccccc2)c1 | 566 | > 50 | 50 |  | 26 | 45 |  |  | 
23 | COc1cc(CC(=O)O)cc(-c2ccc(Cl)cc2)c1 |  | 16.1 | 53 | 65 | 39 |  |  |  | 
24 | COc1ccc2c(c1)c(CC(=O)O)c(C)n2C(=O)c1ccc(Cl)cc1 [INDOMETHACIN] |  | 3.1 |  |  |  |  | 45 | 25 | 19
